Bioassay records: PubChem BioAssay, Broad Institute
Sampled rows, rich in hits. Any-hit rate of the full collection: about 3.6%.
SKKanGAS inh – SKKanGAS growth inhibition; S. pyogenes SKKanGAS, kanamycin growth, BacTiter-Glo, 6 h; inhibition, % at 7.5 µM; actives 1.3% (n = 300,000); AID 1662;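 active = mean replicate score, as percent of positive control median, at least 50; inconclusive = mean below 50 but one replicate at or above 50; inactive = mean and every replicate below 50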;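 also: strain carries kanamycin resistance gene driven by streptokinase promoter and grows in 40 µg/ml kanamycin; loss of luminescence reflects streptokinase promoter inhibition or plain growth inhibition; 0% = median of DMSO wells and 100% = positive control at its reference dose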
CSC inhib – blocks cancer stem cells. cancer stem cell-like cells viability, luminescence. inhibition, % at 7.5 µM. actives 1.1% (n = 300,000). AID 2717; in the data active = inhibition above about 75%; inconclusive = no clear call, values can overlap the other calls; tested in HMLE shEcad cells
PfHsp90 set2 – growth inhibition of yeast expressing Plasmodium Hsp90; inhibition, % at 9.4 µM; AID 504621; S. cerevisiae expressing PfHsp90, BacTiter-Glo ATP, 48 h; yeast lacking PDR1 and PDR3 efflux regulators; actives 0.32% (n = 310,000);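 active = every replicate shows inhibition above about 80%, whatever the replicate mean, limit read from the data; inconclusive = mean inhibition reaches the set limit but some replicate falls short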;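 also: 0% = DMSO neutral controls and 100% = 20 µM radicicol positive controls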
HIF activator – HIF pathway transcriptional activation; actives 0.32% (n = 300,000); U2OS HRE-luciferase reporter, luminescence; normalized: DMSO 0%, desferrioxamine 100%; activation, % at 7.5 µM (by protocol);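 active = mean activation of at least 10% of the iron chelator positive control signal, with at least half of replicates also reaching 10%; inconclusive = mean and replicate majority disagree about reaching 10%; inactive = mean and most replicates under 10%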
T cruzi repl – T. cruzi replication inhibition | T. cruzi beta-gal in NIH3T3, luminescence, 90 h | inhibition, % (test concentration not listed) | actives 1.4% (n = 300,000) | AID 1885;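 active = mean inhibition across valid replicates above about 55%, limit read from the data; inconclusive = mean below that limit but half or more replicates reach it; inactive = mean below it, under half of replicates reach it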;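 also: signal also drops with host cell toxicity which is not excluded here; 0% = plate median of DMSO wells and 100% = zero luminescence signal; higher percent means less beta-gal luminescence so fewer parasites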
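compound dosing = single 50 nL compound addition per well in DMSO | material = NIH/3T3 host cells with β-galactosidase reporter T. cruzi | input = 5,000 host fibroblasts per well | timing = ≥90 h infection period, 3 h prior cell attachment | read-out basis = percent inhibition of parasite-derived β-gal signal | detection = GalScreen β-gal luminescence, detergent lysis, 60 min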
Beta cell apopt – beta cell apoptosis inhibition. INS-1E cytokine-induced death, ATP luminescence, 48 h; percent of positive-control rescue, neutral wells zero. protection from apoptosis, % (concentration not given with the values). actives 0.8% (n = 300,000). AID 435005;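 active = Every replicate reaches about 75%, or at least half do and their mean reaches it too, limit read from the data; inconclusive = At least half of replicates reach the limit but their mean does not; inactive = Under half of replicates reach the limit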;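 also: 0% = cytokine-treated negative control wells and 100% = positive control rescue; higher means more ATP so stronger rescue from cytokine killing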
Numbers without * were called inactive; u = inconclusive; x = no result shown.

SMILES | SKKanGAS inh | CSC inhib | PfHsp90 set2 | HIF activator | T cruzi repl | Beta cell apopt
O=C(NCCc1ccccc1)c1cc(-c2ccco2)on1 | 1 | 58 | -3 | 23* | 1 | 17
Cc1cccc(N2CCN(Cc3ccc([N+](=O)[O-])o3)CC2)c1C | -9 | -5 | 31 | -1 | 58* | -5
COc1ccc(C2CC(c3ccccc3)=NN2c2ccc(N)cc2)cc1 (centres undefined) | -6 | 5 | -12 | 1 | -1 | 7
COC(=O)[C@@H]1[C@@H](C#N)C2(c3ccccc3-c3ccccc32)N(c2ccc(Cl)cc2)N1C#N | u | 105* | 100* | 1 | -43 | -10
O=c1c2ccccc2nc(COc2ccccc2)n1/N=C/c1c[nH]c2ccccc12 | -5 | 16 | -21 | 0 | 23 | 3
O=[N+]([O-])c1ccccc1/C=C/C=N/Nc1ccc(S(=O)(=O)Nc2ccc(Cl)cc2)cc1[N+](=O)[O-] | 18 | 40 | x | -1 | 68* | 30
CN1CCN(/N=C/c2ccc(-c3ccccc3)cc2)CC1 | -2 | -19 | 1 | 2 | 41 | 4
Cc1ccc2[nH]c(C(=O)N/N=C/c3ccccc3C(=O)O)c(-c3ccccc3)c2c1 | 0 | x | -18 | -25 | -2 | x
COc1cccc(C(=O)NC(=S)N2c3ccccc3CC2C)c1OC (centres undefined) | -3 | -8 | 6 | 1 | -6 | x
COc1ccccc1/C=C1\SC(=S)N(CCC(=O)NNC(=O)c2ccccc2O)C1=O | 52* | -23 | 29 | 0 | -2 | -7
O=C(Nc1nc(-c2ccccn2)cs1)c1ccccc1-n1cnnn1 | 12 | 34 | -45 | 52* | 63* | 78*
CCn1c(SCc2ccc(OC)c(F)c2)nc2ccccc2c1=O | 25 | x | 1 | 1 | 20 | -2
CCCCCCCCn1c(N2CCN(c3cccc(Cl)c3)CC2)nc2c1c(=O)[nH]c(=O)n2C | 4 | -10 | -5 | 0 | 55* | 12
Cc1cc(OCCCCCn2ccnc2)cc(C)c1Cl | 33 | 1 | -5 | 0 | 49 | -4
Cc1cccc(NC2=Nc3ccccc3N3C2=Nc2c(c(C)nn2-c2ccccc2)C3c2ccc(O)c(O)c2)c1 (centres undefined) | 99* | 100* | -33 | 0 | 6 | 14
CC(C)(C)c1cc(-c2csc(Nc3ccccc3)[n+]2Cc2ccc(C(=O)O)cc2)cc(C(C)(C)C)c1O | 115* | 60 | -137 | 0 | -17 | 6
Cc1ccc(Cn2c(Cc3ccccc3)nc3ccccc32)cc1 | 69* | -10 | -42 | -1 | 13 | 1
CCOc1ccc(NC(=O)CCNC(=O)Cn2ccc3ccccc3c2=O)cc1 | 1 | -8 | -1 | 0 | 3 | -4
CC(OC(=O)c1ccc(NC(=O)CC#N)cc1)C(=O)NC(=O)NC1CCCCC1 (centres undefined) | 59* | 1 | 1 | 0 | 12 | x
Cc1ccccc1C1c2[nH]c3ccccc3c2C[C@H]2C(=O)N(C3CCN(Cc4ccccc4)CC3)CC(=O)N12 (some centres undefined) | 2 | 11 | 0 | 0 | 61* | 6
CN(CC(=O)Nc1c(Cl)cccc1Cl)C(=O)C1CC(=O)N(Cc2ccccc2)C1 (centres undefined) | x | -8 | 19 | x | x | -3
CCc1nnc(NC(=O)c2ccncc2)s1 | -4 | -2 | -4 | 2 | -2 | -3
O=[N+]([O-])c1cc([N+](=O)[O-])c2c(=Nc3ccccc3)n(-c3ccccc3)n(O)c2c1 | 30 | -8 | -33 | 0 | 58* | 54
CCCCn1c2c(c(=N)c3ccccc31)CCC2 | 1 | 3 | -1 | 1 | 21 | 46
C#CCn1cc(/C=N/Nc2nc3ccccc3[nH]2)c2ccccc21 | -12 | 92* | -5 | 5 | 37 | 55
SMILES | SKKanGAS inh | CSC inhib | PfHsp90 set2 | HIF activator | T cruzi repl | Beta cell apopt
CCN(CC)CCn1c2ccccc2c2cnc(N)c(C#N)c21 | 18 | -1 | -45 | 25* | 65* | 93*
CCN(CC)CCNC(=O)c1nn(-c2ccc(C)cc2)c(=O)c2c1c1ccccc1n2C | -1 | -4 | 4 | -4 | 60* | 3
Cc1sc2nc(SCCN(C)C)n(-c3ccccc3)c(=O)c2c1-c1ccc(F)cc1 | -14 | 109* | -54 | -1 | 51 | -1
O=C(Nc1ccc(-c2cscn2)cc1)C1CCCN(Cc2ccccc2)C1 (centres undefined) | 13 | 8 | 9 | 3 | 20 | 1
O=S(=O)(/C=C/c1ccccc1)N1CCN(c2nc(-c3ccccc3)nc3ccccc23)CC1 | 6 | 6 | -29 | -1 | 9 | 11
C=C1C(=O)O[C@@H]2C[C@@H](C)[C@@H]3C=CC(=O)[C@@]3(C)[C@@H](OC(C)=O)[C@H]12 | -2 | 85* | x | -2 | u | 136*
OCCC1CN(Cc2cccn2-c2ncccn2)CCN1CCc1ccccc1 (centres undefined) | -3 | -2 | x | 1 | 6 | -2
Cc1cc(C)c(C(=O)Cn2cnc3cc([N+](=O)[O-])ccc3c2=O)cc1C | 3 | 7 | 6 | 0 | 68* | -1
CCN(Cc1ccccc1)C(c1cccc(C#N)c1)c1nnnn1C(C)(C)C (centres undefined) | 2 | 22 | -36 | 0 | 16 | -7
Cc1ccc(NC(=O)c2ccccc2NS(=O)(=O)c2ccc(F)cc2)cc1S(=O)(=O)N1CCCCC1 | 60* | 51 | 7 | 1 | 15 | 36
CCc1ccc(OCC(=O)NNC(=S)NC(=O)C2CCCCC2)c(Br)c1 | 90* | 7 | -7 | 0 | -17 | 1
O=C(COC(=O)C1CC(O)CN1C(=O)Oc1ccccc1)c1ccc(Br)cc1 (centres undefined) | -6 | -7 | -7 | 0 | -3 | -3
COc1ccc(N2CCN(C(CNS(=O)(=O)c3cc(F)ccc3F)c3cccnc3)CC2)cc1 (centres undefined) | 2 | 13 | 13 | 0 | 70* | 2
Cc1cc(NC(=O)CSc2nc3cc(Cl)ccc3o2)no1 | 2 | x | -21 | 0 | -20 | -3
CCCCn1c(/C=N/Nc2nc3ccccc3[nH]2)nc2ccccc21 | 95* | x | -19 | 69* | 39 | 76*
O=C(Nc1ncnc2c1C(c1ccccc1)c1c(ccc3ccccc13)O2)c1ccccc1 (centres undefined) | x | x | -19 | x | x | 82*
N#C/C(=C\c1ccc(N2CCOCC2)o1)c1ccccc1 | -6 | 14 | -25 | x | -10 | 8
Cn1cc(C(=O)c2ccc(Cl)cc2Cl)cc1C(=O)N/N=C(\N)COc1ccc(Cl)cc1Cl | 71* | -17 | -26 | 0 | 14 | 19
c1ccc(-c2ccc(C(c3ccccc3)n3ccnc3)cc2)cc1 (centres undefined) | 21 | 23 | 105* | 0 | 33 | 4
CCOC(=O)c1ccc(NC(=O)C2COc3ccccc3O2)cc1 (centres undefined) | -2 | -7 | 5 | 0 | -5 | -2
CC1CCCCN1C(=O)COC(=O)c1cc([N+](=O)[O-])ccc1N (centres undefined) | -1 | 2 | x | 0 | 2 | 5
Cc1ncc(CO)c(/C=N/Nc2ccc(C(F)(F)F)cn2)c1O | 1 | 89* | -29 | 9.6* | 30 | 116*
